Data on 1 molecule can be found in paper PMC7468331 (Acta Pharmacologica Sinica, 2019).

The subject of the test is HFD-induced obese mice. The experiment in a line: HFD-induced obese mice. It is filed as in vivo, C57BL/6J male mice. As to conditions: HFD-fed mice. The essentials:
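Male C57BL/6J mice, 5 weeks old, SPF, 12 h light/dark cycle, were fed high-fat diet. After 10 weeks they were randomised to daily gavage with vehicle, test compound (25 or 50 mg/kg) or reference ACC inhibitor (50 mg/kg) to week 22, with food intake and weight recorded weekly. Liver read-outs: H&E, Oil red O, sirius red, F4/80 immunofluorescence, α-SMA IHC, qPCR (ΔΔCt, 18S) and Western blot (β-actin).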

On to `Cc1nc2ccc(C(=O)N3CCC4(CC3)CC(=O)c3c(cnn3C(C)C)C4)cc2[nH]1` [PF-05175157], for which the “activation of macrophages (liver F4/80)” value (50 mg/kg ig daily) was “failed to prevent”. The “Col1a1 gene expression and collagen accumulation in the liver” value (ig daily, sirius red staining) was “not observed”.
